Experimental data from ChEMBL document CHEMBL3616436, “Synthesis, cytotoxicity and antimicrobial activity of thiourea derivatives incorporating 3-(trifluoromethyl)phenyl moiety” (Eur J Med Chem, 2015).
Converted amounts (≈) assume the structure as drawn. The source made the active and inactive calls. No cut-off for these calls is given here.

Assays:
[1] = tested on: WIL2-NS; test: Cytotoxicity against human WIL2-NS cells after 96 hrs by MTT assay; format: functional
Outline: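 Leukaemia/lymphoma lines seeded at 1×10^5 cells/ml in RPMI-1640 with 10% FCS and penicillin/streptomycin; incubated with serial dilutions at 37°C, 5% CO2; viability by MTT after 96 h; value is concentration reducing proliferation by 50%, with untreated controls undergoing at least three rounds of multiplication.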

[2] = target: T1, DNA topoisomerase 4 (Staphylococcus epidermidis) (UniProt Q5HPI6+Q5HPI5); test: Inhibition of decatenation activity of DNA topoisomerase 4 in Staphylococcus epidermidis ATCC 35984 using kDNA as substrate at 32 ug/ml after 1 hr using ethidium bromide staining by agarose gel electrophoresis; format: protein assay
T1 sequence (Q5HPI5 whole entry, looked up): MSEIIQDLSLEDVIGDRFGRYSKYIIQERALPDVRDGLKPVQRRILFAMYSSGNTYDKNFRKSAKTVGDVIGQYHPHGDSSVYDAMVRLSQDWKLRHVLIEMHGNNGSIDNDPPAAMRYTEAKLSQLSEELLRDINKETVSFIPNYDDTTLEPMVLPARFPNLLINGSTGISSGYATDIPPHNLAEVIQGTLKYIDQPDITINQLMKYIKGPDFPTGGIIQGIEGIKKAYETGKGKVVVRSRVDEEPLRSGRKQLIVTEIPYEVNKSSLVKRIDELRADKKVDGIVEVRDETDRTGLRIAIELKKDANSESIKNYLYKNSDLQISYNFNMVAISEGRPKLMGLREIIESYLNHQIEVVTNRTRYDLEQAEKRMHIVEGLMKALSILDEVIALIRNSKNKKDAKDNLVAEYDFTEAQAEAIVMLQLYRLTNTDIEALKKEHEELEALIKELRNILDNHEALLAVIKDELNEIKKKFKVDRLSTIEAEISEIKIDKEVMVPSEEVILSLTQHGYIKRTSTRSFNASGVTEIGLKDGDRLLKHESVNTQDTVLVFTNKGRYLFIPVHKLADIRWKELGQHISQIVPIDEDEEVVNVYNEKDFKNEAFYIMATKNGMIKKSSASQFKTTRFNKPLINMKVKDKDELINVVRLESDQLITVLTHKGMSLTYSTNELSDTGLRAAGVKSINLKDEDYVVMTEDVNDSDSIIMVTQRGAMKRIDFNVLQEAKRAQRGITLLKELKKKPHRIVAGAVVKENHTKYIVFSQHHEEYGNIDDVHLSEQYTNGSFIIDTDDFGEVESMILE
T1 sequence (Q5HPI6 whole entry, looked up): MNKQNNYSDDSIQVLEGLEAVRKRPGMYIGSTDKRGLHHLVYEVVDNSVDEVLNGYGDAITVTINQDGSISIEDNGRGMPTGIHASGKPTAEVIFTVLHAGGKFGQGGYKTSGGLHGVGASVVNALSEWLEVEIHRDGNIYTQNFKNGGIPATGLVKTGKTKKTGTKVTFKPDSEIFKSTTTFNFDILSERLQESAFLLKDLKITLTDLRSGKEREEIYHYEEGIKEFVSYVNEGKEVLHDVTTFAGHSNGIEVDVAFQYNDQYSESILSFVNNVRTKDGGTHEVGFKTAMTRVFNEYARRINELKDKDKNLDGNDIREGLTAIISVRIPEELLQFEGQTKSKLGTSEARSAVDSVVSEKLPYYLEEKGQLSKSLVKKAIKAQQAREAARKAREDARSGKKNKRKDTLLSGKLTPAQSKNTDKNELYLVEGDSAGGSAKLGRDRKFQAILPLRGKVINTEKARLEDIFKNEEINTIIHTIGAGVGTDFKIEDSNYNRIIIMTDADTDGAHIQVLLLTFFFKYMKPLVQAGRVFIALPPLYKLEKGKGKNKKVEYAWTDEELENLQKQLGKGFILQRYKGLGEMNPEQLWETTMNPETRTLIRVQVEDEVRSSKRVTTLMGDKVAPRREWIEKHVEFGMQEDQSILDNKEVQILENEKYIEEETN

[3] = target: T2, Topoisomerase IV (Staphylococcus aureus) (UniProt P0C1U9+P0C1S7); test: Inhibition of decatenation activity of DNA topoisomerase 4 in hospital methicillin-resistant Staphylococcus aureus 79/05 using kDNA as substrate at 32 ug/ml after 1 hr using ethidium bromide staining by agarose gel electrophoresis; format: protein-complex assay
[4] = target: T1, DNA topoisomerase 4 (Staphylococcus epidermidis); test: Inhibition of decatenation activity of DNA topoisomerase 4 in Staphylococcus epidermidis ATCC 12228 using kDNA as substrate at 1 to 4 ug/ml after 1 hr using ethidium bromide staining by agarose gel electrophoresis; format: protein assay
[5] = target: T2, Topoisomerase IV (Staphylococcus aureus); test: Inhibition of decatenation activity of DNA topoisomerase 4 in Staphylococcus aureus ATCC 6538 using kDNA as substrate at 32 ug/ml […] using ethidium bromide staining by agarose gel electrophoresis; format: protein-complex assay
[6] = target: T1, DNA topoisomerase 4 (Staphylococcus epidermidis); test: Inhibition of decatenation activity of DNA topoisomerase 4 in hospital methicillin-resistant Staphylococcus epidermidis 31/04 using kDNA as substrate at 1 to 4 ug/ml after 1 hr using ethidium bromide staining by agarose gel electrophoresis; format: protein assay
[7] = target: T1, DNA topoisomerase 4 (Staphylococcus epidermidis); conditions: 16/04, at 32 µg/mL
[8] = target: T1, DNA topoisomerase 4 (Staphylococcus epidermidis); test: Inhibition of decatenation activity of DNA topoisomerase 4 in hospital methicillin-resistant Staphylococcus epidermidis 63/04 using kDNA as substrate at 32 ug/ml after 1 hr using ethidium bromide staining by agarose gel electrophoresis; format: protein assay
[9] = target: T1, DNA topoisomerase 4 (Staphylococcus epidermidis); test: Inhibition of decatenation activity of DNA topoisomerase 4 in hospital methicillin-resistant Staphylococcus epidermidis 31/04 using kDNA as substrate at 32 ug/ml after 1 hr using ethidium bromide staining by agarose gel electrophoresis; format: protein assay
[10] = tested on: Staphylococcus epidermidis; test: Inhibition of biofilm formation in Staphylococcus epidermidis ATCC 12228 after 24 hrs using MTT staining by spectrophotometer analysis; format: functional, organism-based; conditions: ATCC 12228, 24 h
Outline: (§1)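 Biofilm was grown for 24 h at 37 °C in TSB with 0.5% glucose from 10^7 CFU/mL inoculum, mixed 1:1 with compound. Final concentrations were 0.125–4 or 0.25–8 µg/ml. Wells were PBS-washed and MTT-stained for 2 h at 37 °C, solubilized in DMSO/glycine buffer and read at 554 nm. IC50 (50% inhibition of biofilm formation) was taken from the dose-response curve; quadruplicates.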

[11] = tested on: Staphylococcus epidermidis; test: Inhibition of biofilm formation in Staphylococcus epidermidis 31/04 at 4 ug/ml after 24 hrs using MTT staining by spectrophotometer analysis; format: functional; conditions: 31/04, 24 h
Outline: (§2)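 Methicillin-resistant hospital isolates or ATCC strains of S. epidermidis were grown overnight in tryptone soy broth with 0.5% glucose. Inoculum of 10^7 CFU/mL was mixed 1:1 with compound in TSB-glucose and incubated 24 h at 37 °C. Non-adherent cells were washed off with PBS, and wells were stained with MTT (0.5% in PBS) for 2 h at 37 °C. Stain was solubilized in DMSO/glycine buffer and read at A554. Inhibition is relative to drug-free control; quadruplicates.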

[12] = tested on: Staphylococcus epidermidis; test: Inhibition of biofilm formation in Staphylococcus epidermidis 63/04 after 24 hrs using MTT staining by spectrophotometer analysis; format: functional, organism-based; conditions: 63/04, 24 h; outline: as §1
[13] = target: T2, Topoisomerase IV (Staphylococcus aureus); test: Inhibition of decatenation activity of DNA topoisomerase 4 in hospital methicillin-resistant Staphylococcus aureus 573/11 using kDNA as substrate at 1 to 4 ug/ml after 1 hr using ethidium bromide staining by agarose gel electrophoresis; format: protein-complex assay
[14] = target: T2, Topoisomerase IV (Staphylococcus aureus); test: Inhibition of decatenation activity of DNA topoisomerase 4 in hospital methicillin-resistant Staphylococcus aureus 53/05 using kDNA as substrate at 32 ug/ml after 1 hr using ethidium bromide staining by agarose gel electrophoresis; format: protein-complex assay
[15] = target: T2, Topoisomerase IV (Staphylococcus aureus); test: Inhibition of decatenation activity of DNA topoisomerase 4 in Staphylococcus aureus ATCC 25923 using kDNA as substrate at 1 to 4 ug/ml after 1 hr using ethidium bromide staining by agarose gel electrophoresis; format: protein-complex assay
Outline: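 Kit-supplied S. aureus topoisomerase IV, 1 U, with 200 ng kDNA in the supplied assay buffer. Reactions ran 30 min at 37 °C with compound at 1, 4 or 32 µg/ml. They were stopped with STEB and extracted with chloroform/isoamyl alcohol (24:1). Products were run on 1% agarose in TAE for 1 h at 120 V and visualised with ethidium bromide under UV. Controls were no-enzyme, no-compound and ±DMSO.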

[16] = tested on: Staphylococcus epidermidis; test: Inhibition of biofilm formation in Staphylococcus epidermidis 76/04 after 24 hrs using MTT staining by spectrophotometer analysis; format: functional, organism-based; conditions: 76/04, 24 h; outline: as §1
[17] = target: T1, DNA topoisomerase 4 (Staphylococcus epidermidis); test: Inhibition of decatenation activity of DNA topoisomerase 4 in Staphylococcus epidermidis ATCC 35984 using kDNA as substrate at 1 to 4 ug/ml after 1 hr using ethidium bromide staining by agarose gel electrophoresis; format: protein assay
[18] = tested on: Staphylococcus epidermidis; test: Inhibition of biofilm formation in Staphylococcus epidermidis 23/04 at 4 ug/ml after 24 hrs using MTT staining by spectrophotometer analysis; format: functional; conditions: 23/04, 24 h
[19] = target: T1, DNA topoisomerase 4 (Staphylococcus epidermidis); conditions: 16/04, at 1 to 4 µg/mL
[20] = target: T2, Topoisomerase IV (Staphylococcus aureus); test: Inhibition of decatenation activity of DNA topoisomerase 4 in hospital methicillin-resistant Staphylococcus aureus 57/05 using kDNA as substrate at 32 ug/ml after 1 hr using ethidium bromide staining by agarose gel electrophoresis; format: protein-complex assay
[21] = target: T2, Topoisomerase IV (Staphylococcus aureus); test: Inhibition of decatenation activity of DNA topoisomerase 4 in hospital methicillin-resistant Staphylococcus aureus 81/05 using kDNA as substrate at 32 ug/ml after 1 hr using ethidium bromide staining by agarose gel electrophoresis; format: protein-complex assay
Outline: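 Enzyme was S. aureus topoisomerase IV from a commercial decatenation kit, with kinetoplast DNA as substrate (1 U per 200 ng kDNA) in the supplied buffer. Compound was present at 1, 4 or 32 µg/ml, 30 min at 37 °C. Reactions were stopped with STEB and extracted with chloroform/isoamyl alcohol, then run on 1% agarose in TAE for 1 h at 120 V and stained with ethidium bromide. No-enzyme and DMSO controls were included.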

[22] = target: T1, DNA topoisomerase 4 (Staphylococcus epidermidis); test: Inhibition of decatenation activity of DNA topoisomerase 4 in hospital methicillin-resistant Staphylococcus epidermidis 23/04 using kDNA as substrate at 1 to 4 ug/ml after 1 hr using ethidium bromide staining by agarose gel electrophoresis; format: protein assay
[23] = tested on: Staphylococcus epidermidis; test: Inhibition of biofilm formation in Staphylococcus epidermidis ATCC 35984 at 4 ug/ml after 24 hrs using MTT staining by spectrophotometer analysis; format: functional; conditions: ATCC 35984, 24 h; outline: as §2

Row | Structure (SMILES) | CC50 [1] | inhibition [2] | inhibition [3] | inhibition [4] | inhibition [5] | inhibition [6] | inhibition [7] | inhibition [8] | inhibition [9] | IC50 [10] | inhibition at 4 µg/mL [11] | IC50 [12] | inhibition [13] | inhibition [14] | inhibition [15] | IC50 [16] | inhibition [17] | inhibition at 4 µg/mL [18] | inhibition [19] | inhibition [20] | further results
1 | FC(F)(F)c1cccc(NC(S)=Nc2ccc(Cl)c(Cl)c2)c1 | 8 µM |  |  |  |  |  |  |  |  |  |  |  |  |  |  |  |  |  |  |  | 
2 | O=C(O)c1cn(C2CC2)c2cc(N3CCNCC3)c(F)cc2c1=O [CIPROFLOXACIN] |  | Active | Active | Active | Active | Active | Active | Active | Active | 7 µg/mL (≈ 21.1 µM) | 18.7% | 7.14 µg/mL (≈ 21.5 µM) | Active | Active | Active | 7.93 µg/mL (≈ 23.9 µM) | Active | 5.71% | Active | Active | inhibition [21]: Active; inhibition [22]: Active; inhibition at 4 µg/mL [23]: 45.4%
3 | Fc1ccc(NC(=S)Nc2cccc(C(F)(F)F)c2)cc1Cl | 9 µM | Active | Active | Active | Active | Active | Active | Active | Active | 1.62 µg/mL (≈ 4.65 µM) | 77.1% | 2.39 µg/mL (≈ 6.85 µM) | Active | Active | Active | 2.85 µg/mL (≈ 8.17 µM) | Active | 77.9% | Active | Active | inhibition [21]: Active; inhibition [22]: Active; inhibition at 4 µg/mL [23]: 84%
4 | FC(F)(F)c1cccc(NC(=S)Nc2cccc(Br)c2)c1 | 9.9 µM | Active | Active | Active | Active | Active | Active | Active | Active | 2.8 µg/mL (≈ 7.46 µM) | 70.1% | 5 µg/mL (≈ 13.3 µM) | Active | Active | Active | 2.98 µg/mL (≈ 7.94 µM) | Active | 71.6% | Active | Active | inhibition [21]: Active; inhibition [22]: Active; inhibition at 4 µg/mL [23]: 46.8%
5 | FC(F)(F)c1cccc(NC(=S)Nc2ccc(Cl)cc2)c1 | 13 µM |  |  |  |  |  |  |  |  |  |  |  |  |  |  |  |  |  |  |  | 
